From paper PMC4531836 (Molecular imaging and biology : MIB : the official …, 2015)
“And” between values parts separate entries of the source, which are not always exact repeats. Equal values may be shown once. “Also recorded” adds a separate entry of the source.

Key:
Type in all cases: in vivo, human
[1] = Safety / adverse events in patients with prostate cancer; conditions: nine patients
Procedure, shortened: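 Nine patients received about 320.6 MBq IV after 4–6 h fasting. Vital signs and ECG were recorded before dosing, with pulse oximetry during scanning. Within 2 weeks before and after, they had history, examination, CBC with differential, metabolic panel (BUN, creatinine, alkaline phosphatase, bilirubin, transaminases) and ECG. Follow-up visit or contact came within 30 days. Events were graded by NCI CTCAE.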

Radiation dosimetry = experiment: Radiation dosimetry
Procedure, shortened: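 Four patients were analysed. Organ VOIs were drawn on longitudinal PET scans. Time-activity data were integrated by fitted single- or double-exponential functions, or numerically with single-exponential extrapolation. Residence times were scaled from CT-derived patient organ masses to reference masses. Absorbed doses used the MIRD S-value schema in OLINDA/EXM. The bladder model assumed 1.5 h voiding, and lens dose was taken as the photon dose to brain.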

[2] = Blood and plasma activity, plasma metabolites, urinary excretion
Procedure, shortened: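 Prostate cancer patients received about 320.6 MBq by slow IV push. Venous blood was drawn from the contralateral arm after PET2, PET4 and PET5, and 0.5 ml aliquots of blood and plasma were well-counted. Urine voided after PET4 and PET5 (about 110 and 160 min) was counted. For metabolites, plasma was acetonitrile-precipitated, spiked with unlabelled reference, and run on C18 radio-HPLC in 10% acetonitrile/90% triethylammonium phosphate pH 3.2 at 2 ml/min.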

prostate cancer = experiment: PET/CT tumor uptake
Procedure, shortened: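 Sequential PET/CT ran from injection (PET1–PET4), with PET5 at 120 min. Tumour sites were foci at PET5 with uptake above surrounding soft tissue or blood pool. SUVmax was normalised to lean body mass for up to five hottest lesions per patient, using automatic VOIs at 50% activity threshold. Tumour-to-reference ratio was lesion SUVmax over SUVmean of liver, blood pool or muscle.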

[3] = PET biodistribution in patients; conditions: visual
Procedure, shortened: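 Patients fasted 4–6 h, then received about 320.6 MBq IV (specific activity 107.2 MBq/nmol). Mid-thigh-to-vertex 3D PET/CT with CT attenuation correction followed. Four sequential scans began at injection, at 1, 2, 4 and 4 min per bed. A fifth scan (4 min/bed) ran at 120 min. Two non-blinded nuclear-medicine readers reviewed images visually.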

- Absorbed dose (Radiation dosimetry; Adrenals): 3.11E-02 mGy/MBq
- Res. time (Radiation dosimetry; Adrenals): 3.16E-04 (Bq-h)/Bq
- Res. time (Radiation dosimetry; Bone marrow (spine)): 5.52E-02 (Bq-h)/Bq
- Absorbed dose (Radiation dosimetry; Brain): 2.19E-03 mGy/MBq
- Res. time (Radiation dosimetry; Brain): 4.74E-03 (Bq-h)/Bq
- Absorbed dose (Radiation dosimetry; Breasts): 4.57E-03 mGy/MBq
- Res. time (Radiation dosimetry; Gallbladder): 1.18E-03 (Bq-h)/Bq
- Absorbed dose (Radiation dosimetry; Gallbladder wall): 1.44E-02 mGy/MBq
- Res. time (Radiation dosimetry; Heart): 1.98E-02 (Bq-h)/Bq
- Absorbed dose (Radiation dosimetry; Heart wall): 1.29E-02 mGy/MBq
- Res. time (Radiation dosimetry; Heart wall): 6.24E-03 (Bq-h)/Bq
- Absorbed dose (Radiation dosimetry; Kidneys): 0.0945 mGy/MBq and 9.45E-02 mGy/MBq
- Res. time (Radiation dosimetry; Kidneys): 2.17E-01 (Bq-h)/Bq
- Res. time (Radiation dosimetry; LLI): 4.06E-03 (Bq-h)/Bq
- Absorbed dose (Radiation dosimetry; LLI wall): 1.05E-02 mGy/MBq
- Absorbed dose (Radiation dosimetry; Lacrimal glands): 3.50E-02 mGy/MBq
- Res. time (Radiation dosimetry; Lacrimal glands): 3.86E-04 (Bq-h)/Bq
- Absorbed dose (Radiation dosimetry; Lens): 1.25E-03 mGy/MBq
- Res. time (Radiation dosimetry; Lens): 4.32E-06 (Bq-h)/Bq
- Absorbed dose (Radiation dosimetry; Liver): 0.0380 mGy/MBq and 3.80E-02 mGy/MBq
- Res. time (Radiation dosimetry; Liver): 2.60E-01 (Bq-h)/Bq
- Absorbed dose (Radiation dosimetry; Lungs): 1.08E-02 mGy/MBq
- Res. time (Radiation dosimetry; Lungs): 3.70E-02 (Bq-h)/Bq
- Absorbed dose (Radiation dosimetry; Muscle): 6.32E-03 mGy/MBq
- Res. time (Radiation dosimetry; Muscle): 3.07E-01 (Bq-h)/Bq
- Absorbed dose (Radiation dosimetry; Osteogenic cells): 9.58E-03 mGy/MBq
- Absorbed dose (Radiation dosimetry; Ovaries (hypothetical, all-male cohort)): 8.89E-03 mGy/MBq
- Absorbed dose (Radiation dosimetry; Pancreas): 2.44E-02 mGy/MBq
- Res. time (Radiation dosimetry; Pancreas): 3.05E-03 (Bq-h)/Bq
- Absorbed dose (Radiation dosimetry; Parotid glands): 2.68E-02 mGy/MBq
- Res. time (Radiation dosimetry; Parotid glands): 1.19E-02 (Bq-h)/Bq
- Absorbed dose (Radiation dosimetry; Red marrow): 0.01 mGy/MBq and 1.04E-02 mGy/MBq
- Res. time (Radiation dosimetry; Remainder of body): 7.11E-01 (Bq-h)/Bq
- Absorbed dose (Radiation dosimetry; Skin): 4.05E-03 mGy/MBq
- Absorbed dose (Radiation dosimetry; Small intestine): 9.13E-03 mGy/MBq
- Absorbed dose (Radiation dosimetry; Spleen): 1.85E-02 mGy/MBq
- Res. time (Radiation dosimetry; Spleen): 2.07E-02 (Bq-h)/Bq
- Res. time (Radiation dosimetry; Stomach): 1.07E-02 (Bq-h)/Bq
- Absorbed dose (Radiation dosimetry; Stomach wall): 1.16E-02 mGy/MBq
- Absorbed dose (Radiation dosimetry; Submandibular glands): 0.0387 mGy/MBq and 3.87E-02 mGy/MBq
- Res. time (Radiation dosimetry; Submandibular glands): 6.95E-03 (Bq-h)/Bq
- Absorbed dose (Radiation dosimetry; Testes): 1.01E-02 mGy/MBq
- Res. time (Radiation dosimetry; Testes): 1.76E-03 (Bq-h)/Bq
- Absorbed dose (Radiation dosimetry; Thymus): 5.56E-03 mGy/MBq
- Absorbed dose (Radiation dosimetry; Thyroid): 8.56E-03 mGy/MBq
- Res. time (Radiation dosimetry; Thyroid): 2.34E-04 (Bq-h)/Bq
- Res. time (Radiation dosimetry; Total body): 1.96E+00 (Bq-h)/Bq
- Res. time (Radiation dosimetry; ULI): 2.20E-02 (Bq-h)/Bq
- Absorbed dose (Radiation dosimetry; ULI wall): 1.67E-02 mGy/MBq
- Res. time (Radiation dosimetry; Urinary bladder contents): 2.60E-01 (Bq-h)/Bq
- Absorbed dose (Radiation dosimetry; Urinary bladder wall, voiding interval 1.5 h): 0.0864 mGy/MBq and 8.64E-02 mGy/MBq
- Absorbed dose (Radiation dosimetry; Uterus (hypothetical, all-male cohort)): 1.15E-02 mGy/MBq
- Effective dose (Radiation dosimetry; four patients, OLINDA/EXM): 0.0165 mSv/MBq
- Radiation dose in the whole body and radiosensitive organs (Radiation dosimetry; whole body, red marrow, gonads, breasts): ≤ 0.01 mGy/MBq
- Red cell binding ([2]; 86 and 137 min post-injection): non-detectable
- Red cell binding ([2]; 20 min post-injection): negligible
- Average urinary excretion of the radiotracer ([2]; by 2 h post-injection): 11%
- Urinary excretion of the radiotracer, range ([2]; by 2 h post-injection): 6–15%
- Average urinary excretion of the radiotracer ([2]; by 3 h post-injection): 16%
- Urinary excretion of the radiotracer, range ([2]; by 3 h post-injection): 8–21%
- Radiotracer uptake in the brain [3]: No radiotracer uptake
Structure (SMILES): O=C(O)CCC(NC(=O)NC(CCCCNC(=O)c1ccc([18F])nc1)C(=O)O)C(=O)O (stereo not drawn) [[^18F]DCFPyL, 2-(3-(1-carboxy-5-[(6-[^18F]fluoro-pyridine-3-carbonyl)-amino]-pentyl)-ureido)-pentanedioic acid]
- Radiotracer-related adverse events with monitored heart rate or blood pressure [1]: no radiotracer-related adverse events
- Adverse events ([1]; IV bolus average 320.6 MBq): No major radiotracer-specific adverse events; also recorded: safe to administer
- Radiotracer metabolites in plasma (radio-HPLC) ([2]; three patients, up to 173 min post-injection): all plasma activities were in the form of unmetabolized radioligand; also recorded: no metabolism
- SUVmax, individual lesions (prostate cancer; PET4 and PET5, approximately 1 and 2 h post-radiotracer injection): greater than 100
- SUVmax, highest uptake at a site of primary disease (prostate cancer; PET5 (120 min post-injection)): 71.6
- SUVmax, most avid bone lesions (prostate cancer; PET5 (120 min post-injection)): 102.0
- SUVmax, most avid lymph node lesion (prostate cancer; PET5 (120 min post-injection)): 100.3
- SUVmax in putative sites of prostate cancer (highest, some lesions) (prostate cancer; SUVmax normalized to lean body mass): > 100
